Compound activity: PubChem, several laboratories
Efflux pump mplx: inhibitors of Candida efflux pumps in yeast, primary screen, S. cerevisiae, Nile Red, multiplex; S. cerevisiae Candida pump triplex; inhibition, % at 10 µM; 0.44% of 330,000 active;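 active means plate passing quality check with inhibition over a set limit, or well fluorescence over plate mean plus 4 SD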;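 further: Nile Red retained in pooled yeast measured as flow cytometry median fluorescence; higher means more Nile Red kept so more efflux inhibition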
PolyA inhibitor: polyadenylation inhibitors in yeast reporter cells, primary screen, luminescence, S. cerevisiae; S. cerevisiae SKY197-pL101 polyadenylation reporter, beta-gal luminescence; efflux-impaired pdr1/pdr3 knockout yeast; score 100 = 6 SD above DMSO; activity score, % at 12 µM; 0.02% of 300,000 active; AID 1875, 2009;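 active means lowest replicate activity score at least 50, where 100 means six control SD above control mean; inconclusive means lowest score under 50 but half or more replicates reach 50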;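 further: yeast exposed to compound for 9 h at 30 °C; higher score means more reporter readthrough which indicates perturbed polyadenylation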
T cruzi repl: inhibitors of intracellular T. cruzi growth, primary screen, luminescence, NIH3T3 host cells; T. cruzi beta-gal in NIH3T3, 90 h; inhibition, % (test concentration not listed); 1.4% of 300,000 active;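 active means mean inhibition across valid replicates above about 55%, limit read from the data; inconclusive means mean below that limit but half or more replicates reach it; inactive means mean below it, under half of replicates reach it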;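 further: signal also drops with host cell toxicity which is not excluded here; higher percent means less beta-gal luminescence so fewer parasites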
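Material: NIH/3T3 host cells with β-galactosidase reporter T. cruzi; Input: 5,000 host fibroblasts per well; Medium: DMEM, 2% fetal bovine serum; Compound: 50 nL DMSO compound solution per well; Schedule: 3 h host attachment, then at least 90 h co-culture; Detection: luminescent β-galactosidase signal after 60 min lysis.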
HDAC3 inhib: HDAC3 deacetylase inhibitors, primary screen, biochemical, fluorescence, cell-free homogeneous | AID 2718, 2010 | inhibition, % at 8.3 µM | recombinant HDAC3, fluorogenic peptide/trypsin coupled | 0.15% of 320,000 active | Histone deacetylase 3 (Homo sapiens), O15379; in the data active means inhibition above about 26%, passing the limit was not always enough; inconclusive means no clear call, values can overlap the other calls
Target sequence (O15379 whole entry, looked up): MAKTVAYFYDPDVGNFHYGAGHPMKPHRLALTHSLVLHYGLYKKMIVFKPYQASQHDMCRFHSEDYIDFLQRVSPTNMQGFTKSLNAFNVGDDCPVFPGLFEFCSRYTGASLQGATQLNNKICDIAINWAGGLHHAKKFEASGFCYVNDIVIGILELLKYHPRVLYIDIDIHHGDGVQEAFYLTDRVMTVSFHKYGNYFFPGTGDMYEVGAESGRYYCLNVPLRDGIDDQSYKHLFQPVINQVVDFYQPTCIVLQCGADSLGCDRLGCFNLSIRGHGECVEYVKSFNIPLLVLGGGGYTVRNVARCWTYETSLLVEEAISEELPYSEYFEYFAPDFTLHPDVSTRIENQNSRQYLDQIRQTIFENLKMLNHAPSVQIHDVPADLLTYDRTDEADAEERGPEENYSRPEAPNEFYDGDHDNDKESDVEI
AI-2 QS modul: Vibrio harveyi AI-2 quorum sensing modulators, primary screen, JMH597 strain, luminescence/OD600 ratio; activity change, % at 7.5 µM; 0.4% of 300,000 active; Vibrio harveyi JMH597 AI-2 luminescence/OD600 ratio, 9 h; hits give low values; strain lacks LuxN and CqsS sensors; 0 = neutral-control median; in the data active means activity change below about -75%, passing the limit was not always enough; inconclusive means no clear call, values can overlap the other calls;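 further: luminescence divided by OD600 gain over 9 h not by final OD600 alone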
Large screens that a line does not name were inactive; ! = a repeat was not active. Rows were chosen to be rich in hits. Some 2.2% of all compounds tested hit in one or more screens of this group.

Cc1ccc(C(=O)NCc2ccc3c(c2)CCO3)cc1C	none
CN(Cc1ccccc1)CC(O)COc1ccc(CNCCc2ccncc2)cc1 (stereo not drawn)	T cruzi repl 66 (no result: HDAC3 inhib)
CCCC(=O)NC(c1ccc(Cl)cc1Cl)c1ccc2cccnc2c1O (stereo not drawn)	T cruzi repl 63.5
O=C(NC1CCCCC1)c1cc(N2C(=O)CCC2=O)ccc1Cl	none
O=c1c2cc3c(nc2[nH]c(=S)n1-c1ccccc1)CCCC3	none
CCc1ccc2nc(N(CCN(C)C)C(=O)c3ccc4ncsc4c3)sc2c1	T cruzi repl 63.8
Cn1c(=NC(=O)CCl)sc2ccccc21	T cruzi repl 62
CCC(C)(C(=O)Nc1ccc(OC)cc1)N(C)C(=O)Cn1nnnc1N (stereo not drawn)	none
O=C(C1CCCN(Cc2cccc(Cl)c2)C1)N1CCCCC1 (stereo not drawn)	T cruzi repl 66
Cc1cc(/C=C2\SC(=S)NC2=O)c(C)n1-c1cccc(O)c1	Efflux pump mplx 0.8
CCOC(=O)c1oc2ccc(CNC3CCCCC3)c(Cl)c2c1C	T cruzi repl 74.1
COc1ccc(NC(=O)CNc2ccccc2C(C)=O)cc1S(=O)(=O)N1CCOCC1	none (no result: PolyA inhibitor, T cruzi repl, AI-2 QS modul)
COc1ccc(/C=N/Nc2ccc(C(=O)O)cc2)cc1Br	AI-2 QS modul -96.1
COc1ccc(C(c2c(O)nc(SC)n(C)c2=O)c2c(O)nc(SC)n(C)c2=O)cc1O	AI-2 QS modul -88.8
CC(C)C(=O)N1CCN(c2ccccc2NC(=O)c2ccc([N+](=O)[O-])o2)CC1	T cruzi repl 56.3
O=C(COC(=O)c1cccc2c1C(=O)c1ccccc1C2=O)NC1CCCCC1	none
CN(C)CC#CCC(O)(c1ccccc1)C1CCCCC1 (stereo not drawn)	none
COC(=O)c1cccc(N2CCCC2=O)c1	none (no result: HDAC3 inhib)
COc1ccc(CN(CC2CCC(C(=O)O)CC2)C(=S)Nc2ccc(C)c(Cl)c2)cc1 (stereo not drawn)	T cruzi repl 57.7
CC(C)CNC(=O)CC(c1ccccc1)c1ccccc1	none
Cc1cccc(C)c1NC(=O)CSc1nnc(C2CCCCC2)o1	none
Cc1ccc2c(c1)CCCN2S(=O)(=O)c1cccc(C(=O)Nc2ccccc2C(=O)O)c1	T cruzi repl 58.0
COC(=O)c1ccc(NC(=O)CSc2nncn2-c2ccccn2)cc1	none
Cc1ccc2nc(N(CCCN(C)C)C(=O)c3ccc(S(=O)(=O)N(C)C)cc3)sc2c1	none
Cc1ccc2oc(Nc3nc(-c4ccccc4)cc(=O)[nH]3)nc2c1	T cruzi repl 75 (no result: Efflux pump mplx, HDAC3 inhib)
Cc1ccc2[nH]cc(CCNC(=O)c3ccc4c(c3)OCO4)c2c1	AI-2 QS modul -80
C/C(=N\Nc1nc2ccccc2[nH]1)c1ccccn1	AI-2 QS modul -86.8
O=C(COC(=O)c1ccccc1O)Nc1cccc2ccccc12	none (no result: PolyA inhibitor, T cruzi repl, AI-2 QS modul)
COCc1cc(=O)[nH]c(N2CCN(Cc3ccc4c(c3)OCO4)CC2)n1	none
COc1cccc(C(=O)NC2CC3CCCC(C2)N3S(=O)(=O)c2ccccc2)c1 (stereo not drawn)	none
COCCn1nnnc1C(CC(C)C)N1CCN(c2nc3ccccc3s2)CC1 (stereo not drawn)	none
CCN(CC)CCN(C(=O)c1ccc2c(c1)CCCC2)c1nc2ccc(F)cc2s1	T cruzi repl 55 (no result: HDAC3 inhib)
COc1ccc(CN2CCN(Cc3ccc(C)cc3)CC2)c(OC)c1	T cruzi repl 56.8
C/C=C\C(=O)Nc1cccc(C2=NOC3(C2)C[C@@H](C(N)=O)N(C(=O)c2ccc(OC)cc2)C3)c1 (stereo partly drawn)	none
O=C(O)C(Cc1c[nH]c2ccccc12)N1CCS(=O)(=O)CC1 (stereo not drawn)	none
Cc1ccc(NCc2ccccc2)cc1	T cruzi repl 58
CC(C)OCCCNC(=O)c1cn(C)c2ccc(S(=O)(=O)N3CCCC3)cc2c1=O	none
COc1ccc2sc(N(CCN(C)C)C(=O)c3cc(Cl)sc3Cl)nc2c1	none
CC(=O)NCC(=O)OC(C(=O)c1ccccc1)c1ccc(Cl)cc1 (stereo not drawn)	none
O=C1c2cccc([N+](=O)[O-])c2C(=O)N1CCO	none
O=C(Nc1ccccc1N1CCCC1)c1ccc([N+](=O)[O-])o1	T cruzi repl 62.4
CC(C)N1CCc2c(sc(NC(=O)c3cc4cc([N+](=O)[O-])ccc4s3)c2C(N)=O)C1	none (no result: Efflux pump mplx, HDAC3 inhib)
O=C(C1=C[C@H](C2CCCCC2)C[C@H](OCCCCO)O1)N1CCN(Cc2ccc3c(c2)OCO3)CC1	T cruzi repl 56
COc1cccc2c1C(=O)c1c(O)c3c(c(O)c1C2=O)C[C@@](O)(C(=O)CO)C[C@@H]3O[C@H]1C[C@H](N)[C@@H](O)[C@H](C)O1	none
CCOC(=O)c1nc(Nc2cc(C)cc(C)c2)c2ccccc2n1	T cruzi repl 56.1
O=C(Cn1nnc2ccccc2c1=O)NC1CCCc2ccccc21 (stereo not drawn)	none
CC(C)c1ccc(CNCCCSc2ncccn2)cc1	T cruzi repl 71.0
CC(OC(=O)CCc1c[nH]c2ccccc12)C(=O)c1ccccc1 (stereo not drawn)	none
Cc1ccccc1-n1c(SCC(=O)N/N=C/c2c(C)nn(-c3ccccc3)c2C)nc2ccccc2c1=O	T cruzi repl 56.4
CN(C)CCNC(=O)C(=O)NCC1CCCN1S(=O)(=O)c1cccs1 (stereo not drawn)	none
CCCCCCSc1ccc(-c2nc3ccc(C)cn3c2NCc2ccccc2)cc1OC	T cruzi repl 56.3 (no result: Efflux pump mplx)
Cc1ccc(N=c2c([N+](=O)[O-])nn(-c3ccc(Cl)cc3)n2O)cc1C	T cruzi repl 59
O=C(COc1ccccc1)Nc1ccc(-c2ccc(N3CCOCC3)nn2)cc1	none
CNC(=O)Cn1nc(C)c2ccccc2c1=O	none
CNC(=S)NCCc1cc2c(OC)ccc(OC)c2[nH]c1=O	none
Cc1cc(C(=O)CN2C(=O)C(=O)N(Cc3ccccc3)C2=O)c(C)n1-c1ccccc1F	none
O=C(NCc1ccccn1)[C@H]1C[C@@H]1[C@H](NP(=O)(c1ccccc1)c1ccccc1)c1ccccc1	none
Cc1cc(OC(=O)c2ccccc2)n(CCC#N)n1	HDAC3 inhib 87.5
CN1CCC(N(C)S(=O)(=O)c2ccc(C(C)(C)C)cc2)CC1	T cruzi repl 65
